In ChEMBL document CHEMBL3232807, “Genomics-guided discovery of endophenazines from Kitasatospora sp. HKI 714” (2014):
Values after ≈ are worked out from the molar mass of the structure shown.

Columns and labels:
Type in all cases: functional
[1] = test system: Mycolicibacterium fortuitum; assay: Antimicrobial activity against Mycobacterium fortuitum IMET 10667 by broth dilution method
Outline: (§1)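 MIC was determined by broth dilution following the NCCLS standard method.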

[2] = test system: Mycolicibacterium smegmatis; assay: Antimicrobial activity against Mycobacterium smegmatis SG 987 by broth dilution method; outline: as §1
[3] = test system: Staphylococcus aureus; assay: Antimicrobial activity against methicillin-resistant Staphylococcus aureus SG 511 by broth dilution method
Outline: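 MIC was determined by broth dilution following NCCLS guidelines, using S. aureus SG 511 (MRSA).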

[4] = test system: Mycolicibacterium aurum; assay: Antimicrobial activity against Mycobacterium aurum SB 66 by broth dilution method; outline: as §1
[5] = test system: Mycolicibacterium vaccae; assay: Antimicrobial activity against Mycobacterium vaccae IMET 10670 by broth dilution method; outline: as §1
[6] = test system: Mycobacterium avium complex sp.; assay: Antimicrobial activity against Mycobacterium avium complex by BACTEC radiometric assay
[7] = test system: Mycobacterium tuberculosis; assay: Antimicrobial activity against Mycobacterium tuberculosis by BACTEC radiometric assay

In the case of `O=C(O)c1cn(C2CC2)c2cc(N3CCNCC3)c(F)cc2c1=O` [CIPROFLOXACIN], the MIC [1] is reported as 0.1 µg/mL (≈ 0.302 µM), the MIC [2] is reported as 0.78 µg/mL (≈ 2.35 µM) and the MIC [3] is reported as 12.5 µg/mL (≈ 37.7 µM). For the same compound, the MIC [4] was 0.1 µg/mL (≈ 0.302 µM) and the MIC [5] was 0.1 µg/mL (≈ 0.302 µM).

Compound `CC(C)(O)/C=C/c1cccc2nc3cccc(C(=O)O)c3nc12` has an MIC [1] of 25 µg/mL (≈ 81.1 µM), an MIC [2] of 50 µg/mL (≈ 162 µM) and an MIC [3] of 100 µg/mL (≈ 324 µM). For the same compound, the MIC [4] was 25 µg/mL (≈ 81.1 µM) and the MIC [5] was 25 µg/mL (≈ 81.1 µM).

For `O=C(O)c1cccc2c1Nc1ccccc1N2C(=O)CO`, the MIC [1] was 50 µg/mL (≈ 176 µM), the MIC [2] was 50 µg/mL (≈ 176 µM) and the MIC [3] was 100 µg/mL (≈ 352 µM). For the same compound, the MIC [4] was 50 µg/mL (≈ 176 µM) and the MIC [5] was 25 µg/mL (≈ 87.9 µM).

In the case of `C/C(=C\Cc1cccc2nc3cccc(C(=O)O)c3nc12)CO`, the MIC [1] is reported as 25 µg/mL (≈ 81.1 µM), the MIC [2] is reported as 50 µg/mL (≈ 162 µM) and the MIC [3] is reported as 100 µg/mL (≈ 324 µM). It also gave an MIC [4] of 25 µg/mL (≈ 81.1 µM) and an MIC [5] of 25 µg/mL (≈ 81.1 µM).

Work on `O=C(O)c1cccc2nc3ccccc3nc12` [PHENAZINE-1-CARBOXYLIC ACID] yielded an MIC [1] of 50 µg/mL (≈ 223 µM), an MIC [2] of 50 µg/mL (≈ 223 µM) and an MIC [3] of 100 µg/mL (≈ 446 µM). The MIC [4] was 50 µg/mL (≈ 223 µM) and the MIC [5] was 25 µg/mL (≈ 111 µM).

For `CC(C)/N=c1\cc2n(-c3ccc(Cl)cc3)c3ccccc3nc-2cc1Nc1ccc(Cl)cc1` [CLOFAZIMINE], the MIC [6] was 0.12 µg/mL (≈ 0.253 µM) and the MIC [7] was 0.12 µg/mL (≈ 0.253 µM).
